{"source": "ChEMBL document CHEMBL1128448", "about": "“Synthesis and antifungal activity of new azole derivatives containing an N-acylmorpholine ring” (1995)", "key": {"Aspergillus fumigatus": {"system": "Aspergillus fumigatus", "experiment": "In vitro evaluation of minimum inhibitory concentration against Aspergillus fumigatus 33", "type": "functional", "in_short": "(§1)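 Stocks are 800 μg/mL in 50% ethanol. Each plate gets 10 μL of inoculum at 10^5 cfu/mL. Incubation at 25 °C, 48 h for yeasts and 120 h for dermatophytes and molds. Organisms are ATCC strains or clinical isolates.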"}, "Aspergillus niger": {"system": "Aspergillus niger", "experiment": "In vitro evaluation of minimum inhibitory concentration against Aspergillus niger 18", "type": "functional", "conditions": "Aspergillus niger; read-out: MIC", "in_short": "as §1"}, "Pichia kudriavzevii": {"system": "Pichia kudriavzevii", "experiment": "In vitro evaluation of minimum inhibitory concentration against Candida krusei 70", "type": "functional", "conditions": "Pichia kudriavzevii; read-out: MIC", "in_short": "as §1"}, "Candida parapsilosis": {"system": "Candida parapsilosis", "experiment": "In vitro evaluation of minimum inhibitory concentration against Candida parapsilosis 61", "type": "functional", "in_short": "as §1"}, "Candida tropicalis": {"system": "Candida tropicalis", "experiment": "In vitro evaluation of minimum inhibitory concentration against Candida tropicalis 2.11", "type": "functional", "conditions": "Candida tropicalis; read-out: MIC", "in_short": "as §1"}, "Kluyveromyces marxianus": {"system": "Kluyveromyces marxianus", "experiment": "In vivo Evaluation of minimum inhibitory concentration against Candida pseudotropicalis 13", "type": "functional", "in_short": "as §1"}, "Mus sp. [1]": {"system": "Mus sp.", "experiment": "In vivo evaluation of % survival rate after peroral administration on 3rd day at dose 0.5 mg/kg", "type": "functional", "conditions": "route oral"}, "Mus sp. [2]": {"system": "Mus sp.", "experiment": "In vivo evaluation of % survival rate after peroral administration on 3rd day at dose 1 mg/kg", "type": "functional", "conditions": "Mus sp., po"}, "Mus sp. [3]": {"system": "Mus sp.", "experiment": "In vivo evaluation of % survival rate after peroral administration on 5th day at dose 0.5 mg/kg", "type": "functional", "conditions": "route oral"}, "Mus sp. [4]": {"system": "Mus sp.", "experiment": "In vivo evaluation of % survival rate after peroral administration on 5th day at dose 1 mg/kg", "type": "functional", "conditions": "route oral, 1 mg/kg"}, "Mus musculus": {"system": "Mus musculus", "experiment": "In vivo evaluation of % survival rate after peroral administration on 7th day at dose 0.5 mg/kg", "type": "functional", "conditions": "route oral, 0.5 mg/kg"}, "Mus sp. [5]": {"system": "Mus sp.", "experiment": "In vivo evaluation of % survival rate after peroral administration on 7th day at dose 1 mg/kg", "type": "functional", "conditions": "route oral, 1 mg/kg"}, "Mus sp. [6]": {"system": "Mus sp.", "experiment": "In vivo evaluation of % survival rate after peroral administration on 9th day at dose 0.5 mg/kg", "type": "functional", "conditions": "route oral, 0.5 mg/kg"}, "Mus sp. [7]": {"system": "Mus sp.", "experiment": "In vivo evaluation of % survival rate after peroral administration on 9th day at dose 1 mg/kg", "type": "functional", "conditions": "route oral, 1 mg/kg"}, "Microsporum canis": {"system": "Microsporum canis", "experiment": "In vitro evaluation of minimum inhibitory concentration against Microsporum canis 47", "type": "functional", "in_short": "as §1"}, "Nannizzia gypsea": {"system": "Nannizzia gypsea", "experiment": "In vitro evaluation of minimum inhibitory concentration against Microsporum gypseum 22", "type": "functional", "in_short": "as §1"}, "Rattus norvegicus [8]": {"system": "Rattus norvegicus", "experiment": "In vivo evaluation of antifungal activity against vaginal candidosis in rat at dose 0.1 mg/kg on 10th day", "type": "functional", "in_short": "(§2)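 Groups of 10 female Wistar rats given estradiol 25 mg/kg sc on day -5, then vaginally inoculated with C. albicans on day 0. Infection is confirmed by culture of day-3 swabs. Compound is dosed orally once daily on days 3–5; controls get vehicle. Cure is scored by culture of vaginal swabs taken on days 10 and 15.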"}, "Rattus norvegicus [9]": {"system": "Rattus norvegicus", "experiment": "In vivo evaluation of antifungal activity against vaginal candidosis in rat at dose 0.1 mg/kg on 15th day", "type": "functional", "in_short": "as §2"}, "Rattus norvegicus [10]": {"system": "Rattus norvegicus", "experiment": "In vivo evaluation of antifungal activity in against vaginal candidosis in rat at dose 0.25 mg/kg on 10th day", "type": "functional", "in_short": "(§3)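 Groups of 10 female Wistar rats given estradiol 25 mg/kg sc on day -5, infected intravaginally with C. albicans by sterile swab on day 0; infection confirmed on day 3 by swab culture (TSB, then Sabouraud agar). Oral dosing once daily on days 3, 4, 5; vehicle controls. Vaginal swabs cultured on days 10 and 15; read-out % cured (culture-negative).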"}, "Rattus norvegicus [11]": {"system": "Rattus norvegicus", "experiment": "In vivo evaluation of antifungal activity in against vaginal candidosis in rat at dose 0.25 mg/kg on 15th day", "type": "functional", "in_short": "as §3"}, "Nakaseomyces glabratus": {"system": "Nakaseomyces glabratus", "experiment": "In vitro evaluation of minimum inhibitory concentration against Torulopsis glabrata 78", "type": "functional", "in_short": "as §1"}, "Trichophyton benhamiae": {"system": "Trichophyton benhamiae", "experiment": "In vitro evaluation of minimum inhibitory concentration against Trichophyton mentagrophytes 23", "type": "functional, Arthroderma benhamiae", "in_short": "as §1"}, "Trichophyton rubrum": {"system": "Trichophyton rubrum", "experiment": "In vitro evaluation of minimum inhibitory concentration against Trichophyton rubrum 90", "type": "functional", "in_short": "as §1"}, "Rhodotorula mucilaginosa": {"system": "Rhodotorula mucilaginosa", "experiment": "In vitro evaluation of minimum inhibitory concentration against Rhodotorula rubra 16", "type": "functional", "in_short": "as §1"}, "Aspergillus flavus": {"system": "Aspergillus flavus", "experiment": "In vitro evaluation of minimum inhibitory concentration against Aspergillus flavus 19", "type": "functional", "conditions": "Aspergillus flavus; read-out: MIC", "in_short": "as §1"}}, "data": [{"smiles": "C[C@H]1N(C(=O)c2ccc(C(F)(F)F)cc2)CCO[C@@]1(Cn1cncn1)c1ccc(F)cc1F", "note": "(stereo in doubt)", "values": [{"measurement": "MIC", "setting": "Aspergillus fumigatus", "result": 10, "unit": "µg/mL"}, {"measurement": "MIC", "setting": "Aspergillus niger", "result": 40, "unit": "µg/mL"}, {"measurement": "MIC", "setting": "Pichia kudriavzevii", "result": 80, "unit": "µg/mL"}, {"measurement": "MIC", "setting": "Candida parapsilosis", "result": 2.5, "unit": "µg/mL"}, {"measurement": "MIC", "setting": "Candida tropicalis", "result": "> 80", "unit": "µg/mL"}, {"measurement": "MIC", "setting": "Kluyveromyces marxianus", "result": 40, "unit": "µg/mL"}, {"measurement": "survival at 0.5 mg/kg", "setting": "Mus sp. [1]", "result": 100, "unit": "%"}, {"measurement": "survival at 1 mg/kg", "setting": "Mus sp. [2]", "result": 100, "unit": "%"}, {"measurement": "survival at 0.5 mg/kg", "setting": "Mus sp. [3]", "result": 100, "unit": "%"}, {"measurement": "Survival", "setting": "Mus sp. [4]", "result": 100, "unit": "%"}, {"measurement": "Survival", "setting": "Mus musculus", "result": 100, "unit": "%"}, {"measurement": "Survival", "setting": "Mus sp. [5]", "result": 100, "unit": "%"}, {"measurement": "Survival", "setting": "Mus sp. [6]", "result": 100, "unit": "%"}, {"measurement": "Survival", "setting": "Mus sp. [7]", "result": 100, "unit": "%"}, {"measurement": "MIC", "setting": "Microsporum canis", "result": 10, "unit": "µg/mL"}, {"measurement": "MIC", "setting": "Nannizzia gypsea", "result": 20, "unit": "µg/mL"}, {"measurement": "Cure rate", "setting": "Rattus norvegicus [8]", "result": 10, "unit": "%"}, {"measurement": "Cure rate", "setting": "Rattus norvegicus [9]", "result": 20, "unit": "%"}, {"measurement": "Cure rate", "setting": "Rattus norvegicus [10]", "result": 40, "unit": "%"}, {"measurement": "Cure rate", "setting": "Rattus norvegicus [11]", "result": 60, "unit": "%"}, {"measurement": "MIC", "setting": "Nakaseomyces glabratus", "result": 40, "unit": "µg/mL"}, {"measurement": "MIC", "setting": "Trichophyton benhamiae", "result": 10, "unit": "µg/mL"}, {"measurement": "MIC", "setting": "Trichophyton rubrum", "result": 10, "unit": "µg/mL"}, {"measurement": "MIC", "setting": "Rhodotorula mucilaginosa", "result": ">80", "unit": "µg/mL"}, {"measurement": "MIC", "setting": "Aspergillus flavus", "result": "> 80", "unit": "µg/mL"}]}]}
